This passage reports inhibition and IC50 results from ChEMBL document CHEMBL3232795, “Using 'biased-privileged' scaffolds to identify lysine methyltransferase inhibitors” (Bioorg Med Chem, 2014).

Usually inhibition stands for the share of the control response that was lost under treatment. The term IC50 denotes the concentration that gives 50% inhibition.

Each structure is given as a SMILES string. Activity calls are given as the source filed them. The calls are words filed in the database; no cut-off is given here.

For experiment [1], the target named is T1, Histone-lysine N-methyltransferase SETD7 (Homo sapiens) (UniProt Q8WTS6).
T1 sequence (whole entry): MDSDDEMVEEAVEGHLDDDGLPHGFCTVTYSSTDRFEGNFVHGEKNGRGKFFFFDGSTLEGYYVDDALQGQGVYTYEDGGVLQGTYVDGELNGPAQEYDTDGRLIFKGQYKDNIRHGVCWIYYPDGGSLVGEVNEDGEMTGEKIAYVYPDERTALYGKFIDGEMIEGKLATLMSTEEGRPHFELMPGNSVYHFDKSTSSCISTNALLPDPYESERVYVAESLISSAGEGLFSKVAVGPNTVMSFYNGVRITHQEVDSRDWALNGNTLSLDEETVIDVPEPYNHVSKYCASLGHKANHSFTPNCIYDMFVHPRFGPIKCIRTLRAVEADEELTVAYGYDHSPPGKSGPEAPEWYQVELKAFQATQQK
Briefly: Inhibition of SET7 (unknown origin)-mediated methylation of histone H3(1-20)cys-biotin at 15 to 50 uM after 5 mins by scintillation proximity assay in presence of [3H]-S-adenosyl-methionine. In a few lines: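 SET7 (25 nM) with biotinylated H3(1–20)-cys peptide (900 nM) and compound (2% DMSO final) in Tris pH 8.5 buffer with BSA, EDTA and DTT, 5 min at 30 °C. Started with SAM (2 µM) carrying trace 3H-SAM (0.2 µM), 8 min at 30 °C. Quenched onto streptavidin SPA beads in acetate pH 5.0 with excess cold SAM, then counted. Background-subtracted CPM expressed as percent of DMSO control. Tested twice.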
In general terms: Scintillation proximity formats need no separation of bound from free tracer.

Experiment [2] concerns the target T1, Histone-lysine N-methyltransferase SETD7 (Homo sapiens). Briefly: Inhibition of methyl-transferase activity in GST-tagged recombinant SET7/9 (unknown origin) expressed in Escherichia coli BL21 using H3(1-20)-cys-biotin as substrate at 40 uM preincubated for 5 mins followed by substrate addition by ELISA relative to control. The procedure, abridged:
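GST-fused SET7 (residues 52–366), expressed in bacteria. Enzyme at 2.8 nM with SAM (300 nM) in Tris pH 8.0 buffer (4% DMSO, BSA, EDTA, DTT, Triton X-100) on streptavidin plates, preincubated with compound 5 min at room temperature. Biotinylated H3(1–20)-cys substrate (900 nM) added, 5 min at 30 °C. Stopped with acetate pH 5.0. H3K4me1 detected with antibody, HRP secondary and chemiluminescence; signal given relative to DMSO control.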
For orientation: ELISA stands for enzyme-linked immunosorbent assay.

Experiment [3] has as its target T2, Histone-lysine N-methyltransferase EHMT2 (Homo sapiens, UniProt Q96KQ7).
T2 sequence (Q96KQ7 whole entry): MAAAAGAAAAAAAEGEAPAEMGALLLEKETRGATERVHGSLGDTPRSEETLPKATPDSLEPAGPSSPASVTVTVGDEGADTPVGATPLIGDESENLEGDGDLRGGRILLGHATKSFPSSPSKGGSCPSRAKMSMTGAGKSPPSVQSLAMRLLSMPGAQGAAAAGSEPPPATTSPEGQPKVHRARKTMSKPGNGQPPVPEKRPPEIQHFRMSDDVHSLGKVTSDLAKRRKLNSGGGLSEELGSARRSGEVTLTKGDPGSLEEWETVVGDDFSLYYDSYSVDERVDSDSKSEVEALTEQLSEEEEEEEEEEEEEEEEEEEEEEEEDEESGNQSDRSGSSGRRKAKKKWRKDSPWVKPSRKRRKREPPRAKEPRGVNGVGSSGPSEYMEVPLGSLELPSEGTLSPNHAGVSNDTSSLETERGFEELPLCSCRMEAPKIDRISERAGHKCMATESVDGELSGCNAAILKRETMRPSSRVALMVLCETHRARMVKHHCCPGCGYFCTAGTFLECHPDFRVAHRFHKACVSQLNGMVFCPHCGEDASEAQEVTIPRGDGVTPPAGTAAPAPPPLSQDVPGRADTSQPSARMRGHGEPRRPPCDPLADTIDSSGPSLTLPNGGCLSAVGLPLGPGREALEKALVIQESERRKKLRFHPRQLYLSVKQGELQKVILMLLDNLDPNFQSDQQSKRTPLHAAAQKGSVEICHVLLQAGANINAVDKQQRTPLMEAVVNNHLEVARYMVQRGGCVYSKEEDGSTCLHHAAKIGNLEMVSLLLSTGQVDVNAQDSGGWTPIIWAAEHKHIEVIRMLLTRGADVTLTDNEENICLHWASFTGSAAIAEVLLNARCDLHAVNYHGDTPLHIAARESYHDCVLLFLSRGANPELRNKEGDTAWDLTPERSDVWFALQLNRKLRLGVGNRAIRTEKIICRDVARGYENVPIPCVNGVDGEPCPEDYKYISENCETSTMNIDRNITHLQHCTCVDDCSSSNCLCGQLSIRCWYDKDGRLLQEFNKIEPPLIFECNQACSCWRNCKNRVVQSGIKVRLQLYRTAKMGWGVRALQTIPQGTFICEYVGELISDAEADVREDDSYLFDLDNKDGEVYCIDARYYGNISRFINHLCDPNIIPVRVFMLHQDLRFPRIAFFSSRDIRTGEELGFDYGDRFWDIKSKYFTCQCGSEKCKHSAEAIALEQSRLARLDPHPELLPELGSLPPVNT
Nature of the experiment: Inhibition of C-terminal GST-tagged human G9a-mediated-methylation of histone3 expressed in Escherichia coli BL21(DE3) by scintillation proximity assay.

In the case of `O=[N+]([O-])c1ccccc1S(=O)(=O)Nc1cccc(-n2ccc3c(-c4ccc(C(F)(F)F)cc4)cccc32)c1`, the inhibition result in experiment [1] was “Active”. On to `Cc1ccc(-c2cccc3c2ccn3-c2cccc(CNc3cccc(C(=O)O)c3)c2)cc1`, for which the inhibition entry in experiment [2] is “Active”.

Take `O=[N+]([O-])c1ccc(S(=O)(=O)Nc2cccc(-n3ccc4c(-c5ccc(C(F)(F)F)cc5)cccc43)c2)cc1`: the inhibition entry in experiment [1] is “Active”. Take `O=C(O)c1cccc(SCc2cccc(-n3ccc4c(Br)cccc43)c2)c1`: the inhibition entry in experiment [2] is “Active”. In the case of `CS(=O)(=O)c1ccc(S(=O)(=O)Nc2cccc(-n3ccc4c(-c5ccc(C(F)(F)F)cc5)cccc43)c2)cc1`, the inhibition entry in experiment [1] was “Active”. With `CC(=O)Nc1nc(C)c(S(=O)(=O)Nc2cccc(-n3ccc4c(-c5ccc(C(F)(F)F)cc5)cccc43)c2)s1`, the inhibition result in experiment [1] is “Active”. Consider `O=C(O)c1cccc(NCc2cccc(-n3ccc4c(-c5ccccc5)cccc43)c2)c1`, for which, in experiment [2], the inhibition was 50%.

Turning to `O=C(O)c1ccccc1S(=O)(=O)Nc1cccc(-n2ccc3c(-c4ccc(C(F)(F)F)cc4)cccc32)c1`, the inhibition entry in experiment [1] is “Active”. For the compound `O=C(O)c1cccc(NCc2cccc(-n3ccc4c(-c5ccc(C(F)(F)F)cc5)cccc43)c2)c1`, the inhibition entry in experiment [2] and in experiment [1] was “Active” in each case. Moreover, the IC50 in experiment [3] is 26.4 µM. On to `O=C(O)c1cccc(NCc2cccc(-n3cnc4c(-c5ccc(C(F)(F)F)cc5)cccc43)c2)c1`, for which the inhibition entry in experiment [1] was “Active”. For `O=C(O)CCCSCc1cccc(-n2ccc3cc(Br)ccc32)c1`, in experiment [2], the inhibition result is “Active”. Still for that read-out and setting: the result for `N[C@@H](CCSCc1cccc(-n2ccc3cc(Br)ccc32)c1)C(=O)O` reads 12%. As for `O=C(O)c1ccc(S(=O)(=O)Nc2cccc(-n3ccc4c(-c5ccc(C(F)(F)F)cc5)cccc43)c2)cc1`, the inhibition result in experiment [1] is “Active”. As to `O=[N+]([O-])c1cccc(S(=O)(=O)Nc2cccc(-n3ccc4c(-c5ccc(C(F)(F)F)cc5)cccc43)c2)c1`, in experiment [1], the inhibition entry was “Active”.

For the compound `O=C(O)c1cccc(CNc2cccc(-n3ccc4c(-c5ccc(C(F)(F)F)cc5)ncnc43)c2)c1`, the inhibition entry in experiment [1] is “Active”. Turning to `Cc1cc(O)c(C(=O)O)cc1S(=O)(=O)Nc1cccc(-n2ccc3c(-c4ccc(C(F)(F)F)cc4)cccc32)c1`, in experiment [1], the inhibition result is “Active”. In the case of `O=C(O)c1cccc(SCc2cccc(-n3ccc4c(-c5ccccc5)cccc43)c2)c1`, the inhibition in experiment [2] came to 50%. Consider `O=C(O)c1cccc(NCc2cccc(-n3ccc4cc(-c5ccc(C(F)(F)F)cc5)cnc43)c2)c1`, for which the inhibition result in experiment [1] is “Active”. In the case of `O=C(O)c1cccc(SCc2cccc(-n3ccc4cc(Br)ccc43)c2)c1`, the inhibition result in experiment [2] is “Active”.

Take `CC(=O)Nc1ccc(-c2cccc3c2ccn3-c2cccc(CNc3cccc(C(=O)O)c3)c2)cc1`: the inhibition entry in experiment [2] is “Active”. Same read-out and setting: the result for `O=C(O)c1cccc(NCc2cccc(-n3ccc4c(-c5ccc6ccccc6c5)cccc43)c2)c1` reads “Active”; that for `O=C(O)c1ccc(-c2cccc3c2ccn3-c2cccc(CNc3cccc(C(=O)O)c3)c2)cc1`, “inactive”.

In the case of `O=C(O)c1cccc(NCc2cccc(-n3ncc4cc(-c5ccc(C(F)(F)F)cc5)ccc43)c2)c1`, the inhibition entry in experiment [1] is “Active”. On the same count and under the same terms, the result for `O=C(O)c1cccc(S(=O)(=O)Nc2cccc(-n3ccc4c(-c5ccc(C(F)(F)F)cc5)cccc43)c2)c1` reads “Active”; that for `O=C(O)c1cccc(NCc2cccc(-n3ccc4cc(-c5ccc(C(F)(F)F)cc5)ccc43)c2)c1`, “Active”; that for `O=C(O)c1cccc(NCc2ccc(-n3ccc4c(-c5ccc(C(F)(F)F)cc5)ncnc43)s2)c1`, “Active”. Same read-out and setting: the value for `O=C(O)c1cccc(NCc2cccc(-n3ccc4c(-c5ccc(C(F)(F)F)cc5)ncnc43)c2)c1` was “Active”.
